Calls of active or inactive are those of the source. The rule behind the calls is not given here.
Key:
[1] = Inhibition of beta-lactamase OXA-1 expressed in Escherichia coli BL21 (DE3) using nitrocefin substrate by spectrophotometry
Summary of the method: (§1)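 Periplasmic OXA-1 (IPTG-induced, purified by isoelectric focusing ± gel filtration) assayed at 23°C in 50 mM sodium phosphate with 20 mM bicarbonate; 18 nM enzyme, 75 μM nitrocefin read at 482 nm with rising inactivator (penems 50–1,100 nM, tazobactam 50–3,000 μM). kobs from time-course fits plotted against inhibitor concentration gave kinact, then Ki.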

[2] = Ratio of Kinact to Ki for beta-lactamase OXA-1 expressed in Escherichia coli BL21 (DE3) using nitrocefin substrate by spectrophotometry; summary of the method: as §1
[3] = Ratio of Kcat to Kinact for beta-lactamase OXA-1 expressed in Escherichia coli BL21 (DE3) using nitrocefin substrate by spectrophotometry
Summary of the method: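 Partition ratio kcat/kinact set by turnover number: purified OXA-1 (40 μM) mixed 1:1 with inhibitor, 23°C, 50 mM sodium phosphate plus 20 mM bicarbonate, nitrocefin as reporter; inactivation followed up to 900 s and recovery of activity checked to 24 h.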

[4] = Inhibition of beta-lactamase OXA-1 expressed in Escherichia coli DH10B assessed as reduction of piperacillin MIC at 4 mg/L
Summary of the method: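 E. coli DH10B carrying plasmid RGN238 blaOXA-1 tested by agar dilution on Luria Bertani agar, 10⁴ CFU/spot from a Steers replicator; inhibitor held fixed at 4 μg/ml while piperacillin was raised in doubling dilutions.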

[5] = Binding affinity to beta-lactamase OXA-1 expressed in Escherichia coli BL21 (DE3) assessed as compound-enzyme covalent attachment by electrospray ionization mass spectrometry
Summary of the method: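 Purified OXA-1 (40 μM) incubated 15 min with 1.2 mM inhibitor (30:1 inhibitor:enzyme) in 20 mM diethanolamine, pH 8.6; protein diluted in acetonitrile-1% formic acid to 10 μM and analysed intact by nanospray ESI-QTOF MS; deconvoluted spectra compared with apo enzyme (theoretical mass 28,132 Da).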

Kinact [1] | Ratio [2] | Ratio [3] | inhibition [4] | inhibition [5] | Structure (SMILES) | Ki [1]
0.11 s⁻¹ | 9.2 µM⁻¹ s⁻¹ | 0 | Active | Active | O=C(O)C1=CS[C@@H]2/C(=C\c3cc4n(n3)CSCC4)C(=O)N12 [PENEM-2] | 12 nM
0.13 s⁻¹ | 2.9 µM⁻¹ s⁻¹ | 0 | Active | Active | O=C(O)C1=CS[C@@H]2/C(=C\c3cc4n(n3)CSC4)C(=O)N12 [PENEM-1] | 45 nM

Structure (SMILES) | Kinact [1] | Ratio [2] | Ratio [3] | inhibition [4] | inhibition [5] | Ki [1]
C[C@]1(Cn2ccnn2)[C@H](C(=O)O)N2C(=O)C[C@H]2S1(=O)=O [TAZOBACTAM] | 0.12 s⁻¹ | 0.0015 µM⁻¹ s⁻¹ | 349 | – | – | 80000 nM
